Active and inactive are the calls of the source. The rule behind the calls is not given here.
Tests used:
DNA [1] = assay: Binding affinity at Escherichia coli pBR322 DNA assessed as unwinding of supercoiled DNA at 0.1 uM incubated for 10 mins in presence of human topoisomerase 1 by agarose gel based electrophoresis; assay type: nucleic-acid assay
In short: (§1)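 Intercalation assay with relaxed pBR322 (300 ng) and 2 units human Topo I in 50 mM Tris-HCl pH 7.5, 2.5 mM MgCl₂, 0.5 mM DTT and 50 µg/mL BSA, run 10 min at 37 °C. Stopped by phenol/chloroform/isoamyl alcohol extraction. Products run on 1.2% agarose in TAE, 2 V/cm for 15 h, then EtBr-stained. EtBr served as control; three independent experiments.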

G-361 = assay: Antiproliferative activity against human G-361 cells assessed as cell viability measured after 4 days by MTT assay; assay type: functional, cell-based; conditions: G-361, 96 h
In short: (§2)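 Leukemia/lymphoma cells (RPMI 1640, 10% FCS) resuspended at 1 × 10⁵ cells/mL with serial drug dilutions and read by MTT after 96 h at 37 °C. Solid-tumor cells (own media, 10% FCS) were seeded at 5 × 10⁴ cells/mL, allowed 16 h to adhere, then dosed and read by MTT 4 days later. IC50 was derived by linear regression of growth as % of untreated controls.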

MT4 = assay: Antiproliferative activity against human MT-4 cells assessed as cell viability measured after 4 days by MTT assay; assay type: functional, cell-based; conditions: MT4, 96 h; in short: as §2
MCF7 [2] = assay: Induction of DNA damage in human MCF7 cells assessed as increase tail length at 10 uM after 24 hrs by comet assay (reference value: 8%); assay type: functional
In short: (§3)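 About 1 × 10⁵ MCF-7 cells seeded; after 24 h, drug added for 24 h, with 10 µM VP-16 as positive control. Alkaline comet assay: lysis 1 h at 4 °C at pH 10, unwinding at pH 13, then electrophoresis at 30 V for 15 min. Slides neutralized, PI-stained and imaged by fluorescence microscopy at 10×. Tail lengths were taken from randomly selected cells.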

[3] = molecular target: DNA topoisomerase 2-beta (Homo sapiens) (UniProt Q02880); assay: Poison activity at topo2beta (unknown origin) assessed as induction of accumulation of topo-2/DNA cleavage complex formation by agarose gel electrophoresis
MCF7 [4] = assay: Induction of DNA damage in human MCF7 cells assessed as increase tail length at 1 to 10 uM after 24 hrs by comet assay; assay type: functional, cell-based; conditions: dose 1-10 µM; in short: as §3
Calf thymus DNA [5] = assay: Binding affinity to calf thymus DNA assessed as isosbestic point by UV-vis spectroscopy; assay type: nucleic-acid assay; conditions: Bos taurus
In short: (§4)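 ctDNA held at 0.2 mM in phosphate buffer pH 7 and titrated with drug from […]. UV-vis spectra recorded in a 1 cm quartz cuvette. Binding constant was taken by the mole-ratio method from optical density changes at 260 nm, using a double reciprocal plot.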

MCF7 [6] = assay: Induction of cell cycle arrest in human MCF7 cells assessed as accumulation of cells at G0/G1 phase at 0.1 uM after 48 hrs by flow cytometry (reference value: 51.7%); assay type: functional
In short: (§5)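 MCF-7 cells exposed continuously to vehicle or 0.1 µM drug for 12, 24 and 48 h. Cell cycle distribution was assessed by flow cytometry.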

MCF7 [7] = assay: Induction of cell cycle arrest in human MCF7 cells assessed as accumulation of cells at S phase at 0.1 uM after 48 hrs by flow cytometry (reference value: 31.3%); assay type: functional; in short: as §5
MCF7 [8] = assay: Induction of DNA damage in human MCF7 cells assessed as increase in gammaH2AX foci at 5 to 10 uM measured after 0.5 to 3 hrs by Western blot analysis; assay type: functional, cell-based; conditions: dose 5-10 µM, time 0.5-3 hrs
In short: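 MCF-7 cells were treated for 0.5, 1 and 3 h, washed with ice-cold PBS and lysed in RIPA buffer containing PMSF and protease inhibitors. Lysates run on SDS-PAGE, blotted to PVDF and probed for H2AX, with β-actin as loading control. Detection by HRP secondary antibody and enhanced chemiluminescence.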

[9] = molecular target: DNA topoisomerase 2-alpha (Homo sapiens) (UniProt P11388); assay: Inhibition of human topoisomerase 2alpha mediated pBR322 DNA relaxation at 1.5 uM by agarose gel electrophoresis relative to control
CCRF-SB = assay: Antiproliferative activity against human CCRF-SB cells assessed as cell viability measured after 4 days by MTT assay; assay type: functional, cell-based; conditions: 96 h; in short: as §2
Calf thymus DNA [10] = assay: Binding affinity to calf thymus DNA assessed as lamda max by UV-vis spectroscopy; assay type: nucleic-acid assay; conditions: Bos taurus; in short: as §4
HeLa = assay: Antiproliferative activity against human HeLa cells assessed as cell viability measured after 4 days by MTT assay; assay type: functional, cell-based; conditions: 96 h
In short: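 Solid-tumor cells (own media, 10% FCS) were seeded at 5 × 10⁴ cells/mL, allowed 16 h to adhere, then dosed and read by MTT 4 days later. IC50 was derived by linear regression of growth as % of untreated controls.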

MCF7 [11] = assay: Induction of cell cycle arrest in human MCF7 cells assessed as accumulation of cells at S phase at 0.1 uM after 12 hrs by flow cytometry (reference value: 31.3%); assay type: functional; in short: as §5
MCF7 [12] = assay: Induction of cell cycle arrest in human MCF7 cells assessed as accumulation of cells at S phase at 0.1 uM after 24 hrs by flow cytometry (reference value: 31.3%); assay type: functional; in short: as §5
CCRF-CEM = assay: Antiproliferative activity against human CCRF-CEM cells assessed as cell viability measured after 4 days by MTT assay; assay type: functional, cell-based; conditions: 96 h; in short: as §2
Calf thymus DNA [13] = assay: Binding affinity to calf thymus DNA assessed as red shift by UV-vis spectroscopy; assay type: nucleic-acid assay; design: unit not given here; conditions: Bos taurus; in short: as §4
MCF7 [14] = assay: Induction of cell cycle arrest in human MCF7 cells assessed as accumulation of cells at G2/M phase at 0.1 uM after 48 hrs by flow cytometry (reference value: 17%); assay type: functional; in short: as §5
HT-29 = assay: Antiproliferative activity against human HT-29 cells assessed as cell viability measured after 4 days by MTT assay; assay type: functional, cell-based; conditions: HT-29, 96 h; in short: as §2
MCF7 [15] = assay: Induction of cell cycle arrest in human MCF7 cells assessed as accumulation of cells at G0/G1 phase at 0.1 uM after 24 hrs by flow cytometry (reference value: 51.7%); assay type: functional; in short: as §5
MCF7 [16] = assay: Antiproliferative activity against human MCF7 cells assessed as cell viability measured after 4 days by MTT assay; assay type: functional, cell-based; conditions: MCF7, 96 h; in short: as §2
ACHN = assay: Antiproliferative activity against human ACHN cells assessed as cell viability measured after 4 days by MTT assay; assay type: functional, cell-based; conditions: 96 h; in short: as §2
MCF7 [17] = assay: Induction of cell cycle arrest in human MCF7 cells assessed as accumulation of cells at G2/M phase at 0.1 uM after 12 hrs by flow cytometry (reference value: 17%); assay type: functional; in short: as §5
[18] = molecular target: DNA topoisomerase 2-alpha (Homo sapiens) (UniProt P11388); assay: Inhibition of human topoisomerase 2alpha mediated pBR322 DNA relaxation at 0.7 uM by agarose gel electrophoresis relative to control
MCF7 [19] = assay: Induction of cell cycle arrest in human MCF7 cells assessed as accumulation of cells at G0/G1 phase at 0.1 uM after 12 hrs by flow cytometry (reference value: 51.7%); assay type: functional; in short: as §5
Calf thymus DNA [20] = assay: Binding affinity to calf thymus DNA assessed as hypochromism by UV-vis spectroscopy; conditions: Bos taurus
DNA [21] = assay: Binding affinity at Escherichia coli pBR322 DNA assessed as unwinding of supercoiled DNA at 10 uM incubated for 10 mins in presence of human topoisomerase 1 by agarose gel based electrophoresis; assay type: nucleic-acid assay; in short: as §1
MCF7 [22] = assay: Induction of cell cycle arrest in human MCF7 cells assessed as accumulation of cells at G2/M phase at 0.1 uM after 24 hrs by flow cytometry (reference value: 17%); assay type: functional; in short: as §5
SK-MEL-28 = assay: Antiproliferative activity against human SKMEL-28 cells assessed as cell viability measured after 4 days by MTT assay; assay type: functional, cell-based; conditions: SK-MEL-28, 96 h; in short: as §2
[23] = molecular target: DNA topoisomerase 2-alpha (Homo sapiens) (UniProt P11388); assay: Poison activity at human topo2alpha assessed as induction of accumulation of topo-2/DNA cleavage complex formation at 1 to 5 uM using […] plasmid incubated for 10 mins by agarose gel electrophoresis; conditions: dose 1-5 µM
In short: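 Supercoiled pBR322 incubated with purified Topo IIα and drug for 10 min at 30 °C. Stopped with 0.35% SDS plus 0.3 mg/mL proteinase K (final), then 1 h at 56 °C. Products run on 1.2% agarose gels containing EtBr. Linear DNA quantified by gel densitometry; averages of three independent experiments.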

Sequence of DNA topoisomerase 2-alpha (Homo sapiens) (P11388 whole entry): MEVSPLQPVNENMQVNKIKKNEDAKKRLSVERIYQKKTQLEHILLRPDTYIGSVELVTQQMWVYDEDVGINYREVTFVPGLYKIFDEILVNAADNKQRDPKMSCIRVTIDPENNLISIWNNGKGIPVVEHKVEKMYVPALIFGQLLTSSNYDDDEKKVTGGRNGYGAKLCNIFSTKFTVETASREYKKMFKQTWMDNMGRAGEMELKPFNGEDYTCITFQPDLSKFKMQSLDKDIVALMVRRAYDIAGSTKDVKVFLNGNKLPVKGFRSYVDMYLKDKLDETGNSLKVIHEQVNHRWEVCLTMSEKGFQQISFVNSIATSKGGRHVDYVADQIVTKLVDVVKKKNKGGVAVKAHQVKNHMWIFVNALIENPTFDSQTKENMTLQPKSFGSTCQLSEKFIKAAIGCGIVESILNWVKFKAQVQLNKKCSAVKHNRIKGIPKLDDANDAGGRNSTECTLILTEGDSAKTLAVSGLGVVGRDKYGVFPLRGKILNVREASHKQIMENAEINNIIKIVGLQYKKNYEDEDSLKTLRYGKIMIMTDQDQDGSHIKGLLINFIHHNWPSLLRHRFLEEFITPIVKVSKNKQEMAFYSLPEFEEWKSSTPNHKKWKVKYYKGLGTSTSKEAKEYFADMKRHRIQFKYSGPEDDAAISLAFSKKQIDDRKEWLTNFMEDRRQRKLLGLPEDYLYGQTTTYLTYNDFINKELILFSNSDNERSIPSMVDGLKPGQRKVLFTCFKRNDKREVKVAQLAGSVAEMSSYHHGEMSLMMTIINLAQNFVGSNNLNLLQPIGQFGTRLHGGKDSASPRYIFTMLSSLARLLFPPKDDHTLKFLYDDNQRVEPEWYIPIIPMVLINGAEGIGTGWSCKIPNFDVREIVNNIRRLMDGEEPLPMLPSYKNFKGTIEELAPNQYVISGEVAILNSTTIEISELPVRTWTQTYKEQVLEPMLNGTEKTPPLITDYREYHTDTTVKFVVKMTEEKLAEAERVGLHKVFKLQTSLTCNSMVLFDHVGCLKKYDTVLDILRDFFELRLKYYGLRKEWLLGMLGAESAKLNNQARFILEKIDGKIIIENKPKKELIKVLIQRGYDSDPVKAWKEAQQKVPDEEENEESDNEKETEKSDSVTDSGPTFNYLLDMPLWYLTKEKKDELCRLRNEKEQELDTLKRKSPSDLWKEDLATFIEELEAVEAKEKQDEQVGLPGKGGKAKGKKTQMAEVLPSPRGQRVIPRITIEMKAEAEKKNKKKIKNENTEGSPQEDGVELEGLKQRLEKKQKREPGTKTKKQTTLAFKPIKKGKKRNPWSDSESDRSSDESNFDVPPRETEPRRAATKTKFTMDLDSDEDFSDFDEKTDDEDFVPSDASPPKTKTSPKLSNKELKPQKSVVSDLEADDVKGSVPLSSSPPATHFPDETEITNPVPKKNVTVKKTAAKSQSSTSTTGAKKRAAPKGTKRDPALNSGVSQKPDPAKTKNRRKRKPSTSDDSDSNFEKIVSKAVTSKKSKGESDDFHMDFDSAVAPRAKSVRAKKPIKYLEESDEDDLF
Sequence of DNA topoisomerase 2-beta (Homo sapiens) (Q02880 whole entry): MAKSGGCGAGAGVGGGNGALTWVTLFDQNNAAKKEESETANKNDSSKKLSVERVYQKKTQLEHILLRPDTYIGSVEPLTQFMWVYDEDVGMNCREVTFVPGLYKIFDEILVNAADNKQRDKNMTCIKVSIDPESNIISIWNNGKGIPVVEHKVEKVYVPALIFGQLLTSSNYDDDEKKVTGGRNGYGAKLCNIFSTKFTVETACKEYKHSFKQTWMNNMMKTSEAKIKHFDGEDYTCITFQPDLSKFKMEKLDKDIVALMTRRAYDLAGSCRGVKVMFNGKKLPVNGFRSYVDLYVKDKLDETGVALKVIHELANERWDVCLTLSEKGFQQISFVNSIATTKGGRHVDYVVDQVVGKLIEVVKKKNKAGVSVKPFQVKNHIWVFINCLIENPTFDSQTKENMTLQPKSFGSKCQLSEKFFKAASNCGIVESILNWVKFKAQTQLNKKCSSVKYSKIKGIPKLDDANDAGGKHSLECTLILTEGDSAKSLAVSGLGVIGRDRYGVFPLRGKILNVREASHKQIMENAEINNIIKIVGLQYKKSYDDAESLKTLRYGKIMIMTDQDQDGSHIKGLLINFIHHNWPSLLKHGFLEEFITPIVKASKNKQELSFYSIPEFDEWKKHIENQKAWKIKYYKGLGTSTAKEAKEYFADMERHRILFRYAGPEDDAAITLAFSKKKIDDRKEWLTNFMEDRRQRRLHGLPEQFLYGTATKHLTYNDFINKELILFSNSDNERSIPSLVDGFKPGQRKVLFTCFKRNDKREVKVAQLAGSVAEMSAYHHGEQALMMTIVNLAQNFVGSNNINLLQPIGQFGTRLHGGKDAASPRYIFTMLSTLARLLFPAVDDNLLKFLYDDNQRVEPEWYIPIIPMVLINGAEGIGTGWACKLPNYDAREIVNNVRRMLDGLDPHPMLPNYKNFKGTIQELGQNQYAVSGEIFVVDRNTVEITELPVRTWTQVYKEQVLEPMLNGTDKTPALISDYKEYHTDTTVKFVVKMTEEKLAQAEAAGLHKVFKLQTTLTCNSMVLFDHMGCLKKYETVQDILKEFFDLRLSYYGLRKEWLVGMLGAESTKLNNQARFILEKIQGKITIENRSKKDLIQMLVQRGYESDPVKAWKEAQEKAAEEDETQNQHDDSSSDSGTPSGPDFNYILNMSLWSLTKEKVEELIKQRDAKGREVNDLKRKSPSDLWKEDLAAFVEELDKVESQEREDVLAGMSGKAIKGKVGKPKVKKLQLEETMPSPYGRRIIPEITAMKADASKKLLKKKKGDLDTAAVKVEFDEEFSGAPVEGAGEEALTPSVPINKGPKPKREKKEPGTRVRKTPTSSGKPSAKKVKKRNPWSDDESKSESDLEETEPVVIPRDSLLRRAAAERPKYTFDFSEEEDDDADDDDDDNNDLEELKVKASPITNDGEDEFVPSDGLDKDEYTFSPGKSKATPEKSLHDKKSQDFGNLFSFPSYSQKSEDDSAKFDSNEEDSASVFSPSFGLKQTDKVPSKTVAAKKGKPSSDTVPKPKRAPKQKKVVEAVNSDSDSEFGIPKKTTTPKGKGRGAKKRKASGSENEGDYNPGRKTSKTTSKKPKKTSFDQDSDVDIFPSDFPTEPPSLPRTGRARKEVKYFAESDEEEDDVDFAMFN

N[C@@H](CCCCNC(=O)c1ccc2nc3c4cccnc4c(=O)cc-3oc2c1)C(=O)O
Activity (DNA [1]): Active
IC50 (G-361): 6 nM
IC50 (MT4): 6 nM
Activity (MCF7 [2]): 50%
Activity [3]: inactive
Activity (MCF7 [4]): Active
Activity (Calf thymus DNA [5]): 340 nm
Activity (MCF7 [6]): 42.5%
Activity (MCF7 [7]): 8.73%
Activity (MCF7 [8]): Active
inhibition [9]: 100%
IC50 (CCRF-SB): 5 nM
Activity (Calf thymus DNA [10]): 443
IC50 (HeLa): 5 nM
Activity (MCF7 [11]): 30.5%
Activity (MCF7 [12]): 26%
IC50 (CCRF-CEM): 3 nM
Activity (Calf thymus DNA [13]): 448
Activity (MCF7 [14]): 48.77%
IC50 (HT-29): 4 nM
Activity (MCF7 [15]): 48%
IC50 (MCF7 [16]): 3 nM
IC50 (ACHN): 5 nM
Activity (MCF7 [17]): 17.8%
inhibition [18]: 50%
Activity (MCF7 [19]): 51.71%
Activity (Calf thymus DNA [20]): 58%
Activity (DNA [21]): Active
Activity (MCF7 [22]): 26%
IC50 (SK-MEL-28): 2 nM
Activity [23]: Active

— ChEMBL document CHEMBL4706487, “Antitumor agents 7. Synthesis, antiproliferative activity and molecular modeling of new l-lysine-conjugated pyridophenoxazinones as potent DNA-binding ligands and topoisomerase IIα inhibitors” (Eur J Med Chem, 2020)
